Measured values published in ChEMBL document CHEMBL4673221, “Furanoflavones pongapin and lanceolatin B blocks the cell cycle and induce senescence in CYP1A1-overexpressing breast cancer cells” (Bioorg Med Chem, 2018).
Activity calls are given as the source filed them. The calls are words filed in the database; no cut-off is given here.

Tests used:
Cytochrome P450 1A1 [1] = target: T1, Cytochrome P450 1A1 (Homo sapiens, UniProt P04798); assay: Inhibition of human CYP1A1 expressed in HEK293 cells assessed as reduction in CYP1A1 mediated […] induced-toxicity by measuring EC50 at 3 times of IC50 concentration by MTT assay relative to control; type: cell-based; design: scale not given: the % may be the effect or the level left
T1 sequence (P04798 whole entry): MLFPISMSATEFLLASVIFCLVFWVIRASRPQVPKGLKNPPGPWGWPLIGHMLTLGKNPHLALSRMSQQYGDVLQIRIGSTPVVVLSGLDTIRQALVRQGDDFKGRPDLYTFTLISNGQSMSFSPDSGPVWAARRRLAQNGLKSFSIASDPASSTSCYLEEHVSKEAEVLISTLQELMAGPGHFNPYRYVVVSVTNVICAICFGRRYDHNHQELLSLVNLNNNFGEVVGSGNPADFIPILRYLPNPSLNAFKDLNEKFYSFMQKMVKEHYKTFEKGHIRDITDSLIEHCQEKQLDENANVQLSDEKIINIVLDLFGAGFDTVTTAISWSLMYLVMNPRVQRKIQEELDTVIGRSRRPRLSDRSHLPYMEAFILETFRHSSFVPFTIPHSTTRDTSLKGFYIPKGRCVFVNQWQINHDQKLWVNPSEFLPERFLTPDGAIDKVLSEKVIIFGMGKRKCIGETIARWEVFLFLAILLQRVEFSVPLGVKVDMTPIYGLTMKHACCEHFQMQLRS
Procedure, shortened: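 Adherent HEK293 cells transfected with pcDNA3.1/hCYP1A1 were exposed to B[a]P over 0.05–100 µM, with inhibitor at 3x its IC50 from the suspension HEK293-CYP1A1 assay. The EC50 of B[a]P for cell growth inhibition was derived. Cells transfected with empty plasmid were used for comparison. Values are mean and SD of three independent experiments.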

CYP1A1 [2] = target: T2, CYP1A1 (Homo sapiens, UniProt P04798); assay: Inhibition of human CYP1A1 expressed in human HEK293 cells at 10 uM using 7-ethoxyresorufin as substrate preincubated for 30 mins followed by substrate additon and measured after 60 mins by fluorescence based assay relative to control; type: cell-based; details: HEK293 cells expressing human CYP1A1, probe 7-ethoxyresorufin, time 90 min
T2 sequence (P04798 whole entry): T1 sequence (P04798 whole entry)
Procedure, shortened: (§1)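 The assay used live recombinant human HEK293 cells grown in suspension, each cell line expressing a single CYP (CYP1A1 or CYP1B1). Percent inhibition was read at 10 μM, and IC50 values were determined. Values are mean ± SD of three independent experiments. Alpha-naphthoflavone served as the reference inhibitor.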

CYP1A1 [3] = target: T2, CYP1A1; assay: Inhibition of human CYP1A1 expressed in sacchrosomes at 10 uM using 7-ethoxyresorufin as substrate by fluorescence based assay relative to control; details: sacchrosomes expressing human CYP1A1, probe 7-ethoxyresorufin
Procedure, shortened: (§2)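 Enzymes were microsomal preparations isolated from recombinant baker's yeast (Sacchrosomes). Compounds were screened at 10 μM for percent inhibition, and IC50 values were also determined. Values are mean ± SD of three independent experiments. Alpha-naphthoflavone served as the positive control.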

Cytochrome P450 1B1 [4] = target: T3, Cytochrome P450 1B1 (Homo sapiens, UniProt Q16678); assay: Inhibition of human CYP1B1 expressed in human HEK293 cells using 7-ethoxyresorufin as substrate preincubated for 30 mins followed by substrate additon and measured after 60 mins by fluorescence based assay; type: ADME, cell-based; procedure, shortened: as §1
T3 sequence (Q16678 whole entry): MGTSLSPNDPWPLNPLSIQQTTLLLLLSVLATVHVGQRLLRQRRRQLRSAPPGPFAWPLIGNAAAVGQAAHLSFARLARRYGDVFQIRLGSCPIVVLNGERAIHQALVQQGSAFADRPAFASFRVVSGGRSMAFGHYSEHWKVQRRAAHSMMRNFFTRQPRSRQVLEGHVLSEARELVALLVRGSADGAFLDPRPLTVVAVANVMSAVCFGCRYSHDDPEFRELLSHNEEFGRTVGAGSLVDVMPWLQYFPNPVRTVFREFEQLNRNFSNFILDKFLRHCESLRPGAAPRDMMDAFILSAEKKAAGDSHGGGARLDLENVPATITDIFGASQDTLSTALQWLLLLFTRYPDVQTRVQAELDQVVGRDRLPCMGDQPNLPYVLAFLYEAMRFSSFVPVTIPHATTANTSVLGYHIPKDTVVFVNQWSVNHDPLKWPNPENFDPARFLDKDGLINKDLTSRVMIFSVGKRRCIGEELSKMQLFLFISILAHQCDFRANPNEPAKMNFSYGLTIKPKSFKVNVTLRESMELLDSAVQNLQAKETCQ

Cytochrome P450 1A1 [5] = target: T1, Cytochrome P450 1A1; assay: Inhibition of human CYP1A1 expressed in human HEK293 cells using 7-ethoxyresorufin as substrate preincubated for 30 mins followed by substrate additon and measured after 60 mins by fluorescence based assay; type: cell-based; procedure, shortened: as §1
Cytochrome P450 1B1 [6] = target: T3, Cytochrome P450 1B1; assay: Inhibition of human CYP1B1 expressed in sacchrosomes using 7-ethoxyresorufin as substrate by fluorescence based assay; type: ADME; procedure, shortened: as §2
Cytochrome P450 1A1 [7] = target: T1, Cytochrome P450 1A1; assay: Inhibition of human CYP1A1 expressed in sacchrosomes using 7-ethoxyresorufin as substrate by fluorescence based assay; procedure, shortened: as §2
MCF7 [8] = assay: Induction of cell cycle arrest in human MCF7 over expressing CYP1A cells assessed as accumulation at G2/M phase incubated for 24 hrs by PI staining based flow cytometric analysis (reference value: 22.6%); type: functional
MCF7 [9] = assay: Induction of cell cycle arrest in human MCF7 over expressing CYP1A cells assessed as accumulation at S phase incubated for 24 hrs by PI staining based flow cytometric analysis (reference value: 20.1%); type: functional
MCF7 [10] = assay: Induction of cell cycle arrest in human MCF7 over expressing CYP1A cells assessed as accumulation at G0/G1 phase incubated for 24 hrs by PI staining based flow cytometric analysis (Rvb =54.3 %); type: functional
MCF7 [11] = assay: Cell cycle arrest in human MCF-7 cells over expressing CYP1A1 assessed as down regulation of CyclinD1 after 24 hrs by western blotting assay; type: functional, cell-based
Procedure, shortened: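 Cyclin D1 was detected by Western blot, with β-tubulin as loading control. Untreated cells served as control.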

MCF7 [12] = assay: Antiproliferative activity against human MCF-7 cells overexpressing CYP1A1 assessed as reduction in cell viability; type: functional, cell-based
Procedure, shortened: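 MCF-7 cells transfected with pcDNA3.1/CYP1A1 and selected in G418 (1 mg/mL, then […]) to give the stable MCF7-1A1 line. CYP1A1 expression was confirmed by Western blot and 7-ethoxyresorufin enzyme assay. The line was subcloned repeatedly. The reported value is the EC50 for inhibition of proliferation.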

Row | Compound | Activity (Cytochrome P450 1A1 [1]) [%] | inhibition at 1 h, 10 µM (CYP1A1 [2]) [%] | inhibition at 10 µM (CYP1A1 [3]) [%] | IC50 (Cytochrome P450 1B1 [4]) [µM] | IC50 (Cytochrome P450 1A1 [5]) [µM] | IC50 (Cytochrome P450 1B1 [6]) [µM] | IC50 (Cytochrome P450 1A1 [7]) [µM] | Activity (MCF7 [8]) [%] | Activity (MCF7 [9]) [%] | Activity (MCF7 [10]) [%] | Activity (MCF7 [11]) | EC50 (MCF7 [12]) [µM]
1 | COc1c(-c2cc(-c3ccccc3)n(-c3ccc(C#N)cc3)n2)ccc2occc12 | 91 | > 84 | > 70 | 5.7 | 0.49 | > 20 | 0.28 |  |  |  |  | 
2 | COc1c(-c2cc(-c3ccccc3)nn2-c2ccccc2[N+](=O)[O-])ccc2occc12 |  |  | 31.6 |  |  |  |  |  |  |  |  | 
3 | O=c1cc(-c2cccc(O)c2)oc2c1ccc1occc12 |  |  |  | 1.2 | 0.24 | 3.8 | 0.69 |  |  |  |  | 
4 | COc1c(-c2cc(-c3ccccc3)nn2-c2ccc(C#N)cc2)ccc2occc12 |  | > 84 | > 70 | 25.5 | 8.6 | 6.2 | 6.8 |  |  |  |  | 
5 | O=c1cc(-c2ccccc2)oc2c1ccc1ccccc12 [ALPHA-NAPHTHOFLAVONE] |  |  |  |  |  |  |  | 20.5 | 24.1 | 55.4 | Active | > 20
6 | COc1c(-c2ccccc2)oc2c(ccc3occc32)c1=O [KARANJIN] |  |  |  | 0.03 | 0.03 | 4.1 | 2.7 |  |  |  |  | 
7 | COc1c(C(=O)/C=C(\O)c2ccc3c(c2)OCO3)ccc2occc12 [OVALITENONE] |  |  |  | 1.5 | 0.48 | 0.6 | 0.28 |  |  |  |  | 
8 | O=c1cc(-c2ccc3c(c2)OCO3)oc2c1ccc1occc12 [PONGAGLABRONE] |  |  |  | 6.8 | 6.4 | 3.4 | 8.2 |  |  |  |  | 
9 | COc1c(C(=O)/C=C(\O)c2ccccc2)ccc2occc12 [PONGAMOL] | 73 |  |  | 4.5 | 4.4 | 3.9 | 2.4 |  |  |  |  | 
